The array DNA melting data of Ke et al. (doi:10.1101/2024.01.08.574731)

Tests used:
[1] = melting temperature; fluorescence melt of hairpins on a sequencing array, two-state fit, raised by 9.35 °C to match UV melts; settings: sodium 0.088 M
How it was run: (§1)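 Hairpins were imaged by Cy3 fluorescence on a sequenced MiSeq flow cell with annealed Cy3 and quencher oligos, in 50 mM Na-HEPES pH 8.0, 25 mM NaCl, in 2.5 °C steps up to 60 °C. Bootstrapped two-state fits of normalised signals gave melting temperature and folding enthalpy. Four replicates were combined by inverse variance, and fitted temperatures were raised by 9.35 °C to match UV melts.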

[2] = folding enthalpy; higher = less favourable; fluorescence melt of hairpins on a sequencing array, two-state fit; settings: sodium 0.088 M
How it was run: as §1

GGCAGGTCGAAAGACGCC (((..(((....))))))
Tm [1]: 53.5 °C | folding enthalpy [2]: -24 kcal/mol

GCTAGCGAAAGCTAAAGC ((((((....)))..)))
Tm [1]: 46 °C | folding enthalpy [2]: -19.1 kcal/mol

GCGTTGCGAAAGCCACGC ((((.((....)).))))
Tm [1]: 66.6 °C | folding enthalpy [2]: -36.6 kcal/mol

GACTGTGGAAACGTAGTC ((((..(....)..))))
Tm [1]: 34.8 °C | folding enthalpy [2]: -17.5 kcal/mol

GAAGCCGAAAGGCAATTC ((((((....)))..)))
Tm [1]: 39.6 °C | folding enthalpy [2]: -13.7 kcal/mol

GCATCCCCGAAAGGGTGC (((..(((....))))))
Tm [1]: 53.5 °C | folding enthalpy [2]: -17.5 kcal/mol

GTCGTCGAAAGACGGAC ((((((....))).)))
Tm [1]: 56.2 °C | folding enthalpy [2]: -13.6 kcal/mol

GCCTGGCGAAAGCCTTGC ((..(((....)))..))
Tm [1]: 42.1 °C | folding enthalpy [2]: -13 kcal/mol

GTTGTCGGAAACAACAAC (((((.(....).)))))
Tm [1]: 40.2 °C | folding enthalpy [2]: -23.4 kcal/mol

GACACTGGAAACAGTGCC (.(((((....))))).)
Tm [1]: 43.2 °C | folding enthalpy [2]: -14.8 kcal/mol

GCGTGGCGAAAGCTCCGC (((..((....))..)))
Tm [1]: 54.8 °C | folding enthalpy [2]: -22.1 kcal/mol

GCTTTGCGAAAGCGAAGC ((((.((....)).))))
Tm [1]: 66.2 °C | folding enthalpy [2]: -37.2 kcal/mol

GCAGAGCGAAAGCTAGGC ((..(((....)))..))
Tm [1]: 50.7 °C | folding enthalpy [2]: -16.4 kcal/mol

GCCTCAACGAAAGTTGGC (((..(((....))))))
Tm [1]: 42.9 °C | folding enthalpy [2]: -12.4 kcal/mol

GTTATCCGAAAGGAAAC (((.(((....))))))
Tm [1]: 31.5 °C | folding enthalpy [2]: -14.5 kcal/mol

GTGGTAGGAAACTACCAC (((((((....)))))))
Tm [1]: 61.2 °C | folding enthalpy [2]: -54.9 kcal/mol

GAGCTCGGAAACGAGTTC ((.((((....)))).))
Tm [1]: 53 °C | folding enthalpy [2]: -29.1 kcal/mol

CGCGCGGAAACGCTCGCG ((((((....)))..)))
Tm [1]: 52.5 °C | folding enthalpy [2]: -23.4 kcal/mol

GCTTTGCGAAAGCTATGC ((.(.((....)).).))
Tm [1]: 45.6 °C | folding enthalpy [2]: -12.6 kcal/mol

GCACGCGGAAACGCGCAC (..((((....))))..)
Tm [1]: 31.1 °C | folding enthalpy [2]: -7.82 kcal/mol

GGGCGACCGAAAGGTCCC (((..(((....))))))
Tm [1]: 49.8 °C | folding enthalpy [2]: -13 kcal/mol

GGAACCGAAAGGTCTCC ((((((....))).)))
Tm [1]: 44.7 °C | folding enthalpy [2]: -22.1 kcal/mol

GGTGCCGAAAGGCTCACC ((((((....)))..)))
Tm [1]: 46.3 °C | folding enthalpy [2]: -11.6 kcal/mol

GGTAGCGGAAACGCTATC (.(((((....))))).)
Tm [1]: 51.8 °C | folding enthalpy [2]: -29.2 kcal/mol

GCAAGAGAAATCTTGC ((((((....))))))
Tm [1]: 52.8 °C | folding enthalpy [2]: -38.3 kcal/mol

GATCCTCAAAAGGATC ((((((....))))))
Tm [1]: 51.3 °C | folding enthalpy [2]: -32.5 kcal/mol

GCTATTTCGAAAGAAAGC (((..(((....))))))
Tm [1]: 28.3 °C | folding enthalpy [2]: -12.5 kcal/mol

GAGTTGAAAAACTC (((((....)))))
Tm [1]: 44.7 °C | folding enthalpy [2]: -22 kcal/mol

GATACGGGAAACCGTACC (.(((((....))))).)
Tm [1]: 32.1 °C | folding enthalpy [2]: -15.7 kcal/mol

GGACCCTCGAAAGAGTCC (((..(((....))))))
Tm [1]: 35.9 °C | folding enthalpy [2]: -16.3 kcal/mol

GCATGCGCGAAAGCGTGC (((..(((....))))))
Tm [1]: 51.8 °C | folding enthalpy [2]: -13.4 kcal/mol

GACTTAGGAAACCAAGTC (((((.(....).)))))
Tm [1]: 36 °C | folding enthalpy [2]: -30.6 kcal/mol

GACGTCGGAAACGGCGTC ((((.((....)).))))
Tm [1]: 62.3 °C | folding enthalpy [2]: -46.9 kcal/mol

CGCGCGGAAACGCATGCG ((((((....)))..)))
Tm [1]: 52.9 °C | folding enthalpy [2]: -32.8 kcal/mol

GTCTGAGAAATCAGAC ((((((....))))))
Tm [1]: 52.4 °C | folding enthalpy [2]: -37.5 kcal/mol

GACACCGAAAGGTTCGTC ((((((....)))..)))
Tm [1]: 41.2 °C | folding enthalpy [2]: -20.4 kcal/mol

GAACAGCGAAAGCTATTC (((.(((....))).)))
Tm [1]: 34.7 °C | folding enthalpy [2]: -15.6 kcal/mol

GCGTCGCGAAAGCAAAGC ((.(.((....)).).))
Tm [1]: 62.6 °C | folding enthalpy [2]: -21.3 kcal/mol
